Measurements as given in ChEMBL document CHEMBL4699422, “Synthesis and initial pharmacology of dual-targeting ligands for putative complexes of integrin alphaVbeta3 and PAR2” (RSC Med Chem, 2020).
Active and inactive are the calls of the source. The rule behind the calls is not given here. Where a SMILES comes first, the peptide text is derived from it. [ ]: non-standard residue; d: D form. The star is where a group is joined. X1 = COCc1cn(CCOCCOCCOCCOCCOCCOCCN*)nn1; Orn = NCCC[C@H](N)C(=O)O; 2Furoyl = O=C(c1ccco1)*

Columns and labels:
[1] = molecular target: T1, Integrin alpha-V/beta-3 (Homo sapiens) (UniProt P05106+P06756); test: Antagonist activity at integrin alphavbeta3 receptor in HUVEC cells assessed as inhibition of cell adhesion to human vitronectin at 50 uM preincubated for 30 mins followed by transferring to vitronectin coated plates and measured after 1 hr by DAPI staining based inverted fluorescence microscopic analysis; details: filed as antagonist, time 90.0 min
Method in brief: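 Wells coated overnight at 4 °C with 20 μg/mL human vitronectin in PBS pH 7.4, blocked with 1% BSA 1 h at 37 °C. HUVEC washed, in DMEM, treated ± 50 μM ligand 30 min at 25 °C, seeded, 1 h at 37 °C. Washed 3× PBS, fixed 3.7% formaldehyde 5 min, nuclei DAPI-stained (5 μg/mL), imaged at 10×.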

[2] = molecular target: Proteinase-activated receptor 2 (Homo sapiens) (UniProt P55085); test: (§1) Agonist activity at PAR2 in human EA.hy926 cells assessed as stimulation of calcium mobilization preincubated for 2 hrs with LPS and 30 mins with cRGD followed by compound addition by Fluo-4-AM dye-based FLIPR assay; format: functional, cell-based; details: EA.hy 926, filed as agonist
[3] = molecular target: Proteinase-activated receptor 2 (Homo sapiens) (UniProt P55085); test: (§2) Agonist activity at PAR2 in human EA.hy926 cells assessed as stimulation of calcium mobilization treated with cRGD for 30 mins prior to compound addition by Fluo-4-AM dye-based FLIPR assay; format: functional, cell-based; details: EA.hy 926, filed as agonist
Method in brief: (§3)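 EA.hy926 cells, passages 7–9, grown in DMEM (4.5 g/L glucose, 4 mM L-glutamine, 1 mM pyruvate, FBS, pen/strep). Calcium read on plate reader as normalized ΔRFU over basal. %Stimulation relative to 100 μM SLIGKV-NH₂ (100%). Curves fitted by 4-variable non-linear regression.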

[4] = molecular target: T2, Proteinase-activated receptor 2 (Homo sapiens, UniProt P55085); test: Agonist activity at PAR2 in human EA.hy926 cells assessed as stimulation of calcium mobilization by Fluo-4-AM dye-based FLIPR assay; format: functional, cell-based, EA.hy 926; method in brief: as §3
T2 sequence (P55085 whole entry): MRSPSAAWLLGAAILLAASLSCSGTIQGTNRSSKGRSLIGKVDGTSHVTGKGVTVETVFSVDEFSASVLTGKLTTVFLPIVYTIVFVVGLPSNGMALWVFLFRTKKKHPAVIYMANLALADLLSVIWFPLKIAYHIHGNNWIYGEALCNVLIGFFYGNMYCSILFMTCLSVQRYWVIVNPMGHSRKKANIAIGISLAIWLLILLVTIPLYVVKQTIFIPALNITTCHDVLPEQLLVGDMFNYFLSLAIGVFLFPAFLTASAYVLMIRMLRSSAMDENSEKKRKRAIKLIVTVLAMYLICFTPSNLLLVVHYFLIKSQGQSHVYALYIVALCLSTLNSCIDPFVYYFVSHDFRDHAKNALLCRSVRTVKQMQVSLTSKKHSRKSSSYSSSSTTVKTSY

[5] = molecular target: Proteinase-activated receptor 2 (Homo sapiens) (UniProt P55085); test: (§4) Agonist activity at PAR2 in human EA.hy926 cells assessed as stimulation of calcium mobilization preincubated for 2 hrs with LPS followed by compound addition in absence of cRGD by Fluo-4-AM dye-based FLIPR assay; format: functional, cell-based; details: EA.hy 926, filed as agonist
[6] = molecular target: T1, Integrin alpha-V/beta-3 (Homo sapiens); test: Inhibition of Alexa Fluor 647 labelled fibronectin binding to integrin alphavbeta3 receptor (unknown origin) expressed in HEK293FT cells at 5 uM preincubated for 10 mins followed by fibronectin addition and measured after 30 mins by flow cytometric analysis; format: cell-based; details: filed as antagonist, time 40.0 min
Method in brief: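 HEK293FT co-transfected with αV and β3 constructs (≥24 h), in HBSGB (20 mM HEPES pH 7.4, 150 mM NaCl, 5.5 mM glucose, 1% BSA). Cells ± 5 or 50 μM ligand 10 min at 25 °C in 0.2 mM CaCl₂/2 mM MnCl₂ (activating), then Alexa647-Fn (15 μg/mL) plus Alexa488 anti-β3 AP3, 30 min at 25 °C. Resting control in 1 mM Ca²⁺/1 mM Mg²⁺. Flow cytometry on AP3-positive cells; Fn MFI expressed as % of AP3 MFI.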

[7] = molecular target: T2, Proteinase-activated receptor 2; test: as §1; format: functional, cell-based, EA.hy 926
[8] = molecular target: T2, Proteinase-activated receptor 2; test: as §2; format: functional, cell-based, EA.hy 926; method in brief: as §3
[9] = molecular target: T2, Proteinase-activated receptor 2; test: as §4; format: functional, cell-based, EA.hy 926

Structure (SMILES) | inhibition [1] | EC50 [4] | also measured
COc1ccnc(NCCCOc2ccc(C[C@@H](CC(=O)O)NC(=O)c3ccc(OCc4cn(CCOCCOCCOCCOCCOCCOCCNC(=O)[C@@H](NC(=O)[C@H](CC5CCCCC5)NC(=O)c5ccno5)C5CCCCC5)nn4)cc3)cc2)c1 | Active | 1200 nM | Activity [2]: Active; Activity [3]: Active; Activity [5]: Active
N=C(N)NCCC[C@@H]1NC[C@H](Cc2cn(CCOCCOCCOCCOCCOCCOCCOCCOCCOCCOCCOCCOCCOCCOCCOCCOCCOCCOCCOCCOCCOCCOCCOCCNC(=O)[C@@H](NC(=O)[C@H](CC3CCCCC3)NC(=O)c3ccno3)C3CCCCC3)nn2)NC(=O)[C@@H](Cc2ccccc2)NC(=O)[C@H](CC(=O)O)NC(=O)CNC1=O | Active | 2500 nM | inhibition [6]: Active; EC50 [7]: 1200 nM; EC50 [8]: 1200 nM; EC50 [9]: 3500 nM
COCc1cn(CCOCCOCCOCCOCCOCCOCCNC(=O)[C@@H](NC(=O)[C@H](CC2CCCCC2)NC(=O)c2ccno2)C2CCCCC2)nn1 |  | 890 nM | 

Now those with a lower EC50 [4], led by results:

inhibition [1] | EC50 [4] | Structure (SMILES) | also measured
 | 350 nM | CC[C@H](C)[C@H](NC(=O)[C@H](CC(C)C)NC(=O)c1ccco1)C(=O)NCC(=O)N[C@@H](CCCN=C(N)N)C(=O)N[C@@H](CC(C)C)C(=O)N[C@@H](CCCN)C(N)=O (2Furoyl-LIGRL[Orn]-NH2) | 
 | 73 nM | CC[C@H](C)[C@H](NC(=O)[C@H](CC(C)C)NC(=O)c1ccco1)C(=O)NCC(=O)N[C@@H](CCCNC(=N)N)C(=O)N[C@@H](CC(C)C)C(=O)N[C@@H](CCCN)C(=O)NCCOCCOCCOCCOCCOCCOCCn1cc(COC)nn1 (2Furoyl-LIGRL[Orn]-X1) | 
 | 62 nM | CC[C@H](C)[C@H](NC(=O)[C@H](CC(C)C)NC(=O)c1ccco1)C(=O)NCC(=O)N[C@@H](CCCNC(=N)N)C(=O)N[C@@H](CC(C)C)C(=O)N[C@@H](CCCN)C(=O)NCCOCCOCCOCCOCCOCCOCCOCCOCCn1cc(C[C@H]2CN[C@@H](CCCNC(=N)N)C(=O)NCC(=O)N[C@@H](CC(=O)O)C(=O)N[C@H](Cc3ccccc3)C(=O)N2)nn1 | 
Active | 130 nM | CC[C@H](C)[C@H](NC(=O)[C@H](CC(C)C)NC(=O)c1ccco1)C(=O)NCC(=O)N[C@@H](CCCNC(=N)N)C(=O)N[C@@H](CC(C)C)C(=O)N[C@@H](CCCN)C(=O)NCCOCCOCCOCCOCCOCCOCCOCCOCCOCCOCCOCCOCCOCCOCCOCCOCCOCCOCCOCCOCCOCCOCCOCCn1cc(C[C@H]2CN[C@@H](CCCNC(=N)N)C(=O)NCC(=O)N[C@@H](CC(=O)O)C(=O)N[C@H](Cc3ccccc3)C(=O)N2)nn1 | inhibition [6]: Active
